Here are results for one compound from ChEMBL document CHEMBL5107946, “SF5- and SCF3-substituted tetrahydroquinoline compounds as potent bactericidal agents against multidrug-resistant persister Gram-positive bacteria” (RSC Med Chem, 2021).

SMILES strings stand for the structures. Values after ≈ are worked out from the molar mass of the structure shown. Active and inactive are the calls of the source. No cut-off for these calls is given here.

One assay has as its system Listeria monocytogenes. Description: Antibacterial activity against Listeria monocytogenes ATCC 19115 assessed as bacterial growth inhibition incubated for 18 to 20 hrs by CLSI based broth microdilution assay. Format: functional. The settings on record: time 18-20 hrs. In a few lines:
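MIC by CLSI broth microdilution. Compounds were made as 10 mg mL−1 DMSO stocks and serially diluted 1:2. Inoculum was set to 0.5 McFarland and diluted 1:100 into the wells. Plates were incubated static at 37 °C for 18–20 h before reading the MIC.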

Assay [1] has as its system Staphylococcus aureus. Description: Bactericidal activity against methicillin-resistant Staphylococcus aureus USA300 assessed as reduction in colony forming unit incubated for 20 hrs. In kind it is functional. In a few lines:
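Follows the broth microdilution MIC plate. 4 μL taken from each well without growth, spotted in duplicate on tryptic soy agar and incubated static at 37 °C for 20 h. MBC taken as the concentration giving 99.9% reduction in CFU.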

The test system of assay [2] is Staphylococcus aureus. The assay can be described thus: Antibacterial activity against methicillin-resistant Staphylococcus aureus USA300 (ARLG 1561) assessed as bacterial growth inhibition incubated for 18 to 20 hrs by CLSI based broth microdilution assay. In kind it is functional. The settings on record: time 18-20 hrs. In a few lines: (§1)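 CLSI broth microdilution; compounds and control antibiotics made up at 10 mg mL−1 in DMSO (stock), serially diluted 1:2 across the plate. Inoculum adjusted to 0.5 McFarland, then diluted 1:100 into wells. Plates incubated static at 37 °C for 18–20 h before MIC read.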

Assay [3] relates to Staphylococcus aureus. The assay can be described thus: Antibacterial activity against methicillin-resistant Staphylococcus aureus USA300 (ARLG 1569) assessed as bacterial growth inhibition incubated for 18 to 20 hrs by CLSI based broth microdilution assay. As to conditions: time 18-20 hrs. In kind it is functional. In a few lines: as §1
The subject of assay [4] is Staphylococcus aureus. Description: Antibacterial activity against methicillin-resistant Staphylococcus aureus ST1312 (ARLG 1649) assessed as bacterial growth inhibition incubated for 18 to 20 hrs by CLSI based broth microdilution assay. As to conditions: time 18-20 hrs. Format: functional. In a few lines:
as §1

Assay [5] has as its system Staphylococcus aureus. The assay can be described thus: Antibacterial activity against methicillin-resistant Staphylococcus aureus ST239 (ARLG 1663) assessed as bacterial growth inhibition incubated for 18 to 20 hrs by CLSI based broth microdilution assay. Format: functional. The settings on record: time 18-20 hrs. In a few lines: as §1
In assay [6] the test system is Staphylococcus aureus. The assay can be described thus: Antibacterial activity against methicillin-resistant Staphylococcus aureus ST239 (ARLG 1665) assessed as bacterial growth inhibition incubated for 18 to 20 hrs by CLSI based broth microdilution assay. The settings on record: time 18-20 hrs. In kind it is functional. In a few lines:
as §1

The subject of assay [7] is Staphylococcus aureus. Description: Antibacterial activity against Staphylococcus aureus ATCC 25923 assessed as bacterial growth inhibition at 16 ug/ml incubated for 18 to 20 hrs by CLSI based broth microdilution assay. Format: functional, organism-based. As to conditions: dose 16.0 µg/ml, time 18-20 hrs. In a few lines: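 Single-concentration screen at 16 μg mL−1 final. Overnight TSB culture was diluted 1:1000 in cation-adjusted MHB and grown to early exponential phase. 1 mL of culture was added to compound in glass tubes and incubated overnight at 37 °C. OD600 was read and normalized to the DMSO control after subtracting medium-only OD.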

Assay [8] concerns Staphylococcus aureus. Description: Bactericidal activity against persister methicillin-resistant Staphylococcus aureus ATCC 33592 assessed as reduction in colony forming unit at 1 x MIC incubated for 6 hrs by Time-kill analysis. In kind it is functional, organism-based. In a few lines:
(§2)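 Stationary-phase (persister) time-kill. Overnight TSB culture diluted 1 in 10 in TSB directly (about 2.92 × 10^6 CFU per mL), with no regrowth step. Exposed at 1× or 4× MIC in triplicate at 37 °C. Samples taken at 0, 2, 4 and 6 h, serially diluted in PBS, plated on TSA in duplicate and incubated 18–24 h.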

The subject of assay [9] is Staphylococcus aureus. The assay can be described thus: Bactericidal activity against persister methicillin-resistant Staphylococcus aureus ATCC 33592 assessed as reduction in colony forming unit at 4 x MIC incubated for 6 hrs by Time-kill analysis. In kind it is functional, organism-based. In a few lines: as §2

In the case of `FC(F)(F)c1n[nH]cc1[C@@H]1Nc2ccc(S(F)(F)(F)(F)F)cc2[C@H]2[C@@H]3CC[C@@H](C3)[C@H]21`, the minimum inhibitory concentration (MIC) in the assay on Listeria monocytogenes is 2 µg/mL (≈ 4.35 µM); in the assay on Staphylococcus aureus [2] it was 2 µg/mL (≈ 4.35 µM); in the assay with Staphylococcus aureus [3], 2 µg/mL (≈ 4.35 µM); in the assay with Staphylococcus aureus [4] it was 2 µg/mL (≈ 4.35 µM); in the assay on Staphylococcus aureus [5], 1 µg/mL (≈ 2.18 µM); with Staphylococcus aureus [6], 2 µg/mL (≈ 4.35 µM). The minimal bactericidal concentration (MBC) in the assay on Staphylococcus aureus [1] turned out to be 8 µg/mL (≈ 17.4 µM). Also, the outcome in the assay on Staphylococcus aureus [7], in the assay with Staphylococcus aureus [8] and with Staphylococcus aureus [9] was Active.
